For data set [1], the system named is T47D. As to the kind of experiment: Antiproliferative activity against human T47D cells after 5 days by coulter counter analysis. Particulars: 120 h. Format: functional, cell-based. In outline: (§1)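 Cells plated at 50000/well in 5% FBS phenol red-free DMEM; treated with six concentrations from 10−10 to 10−5 M for 5 days, DMSO vehicle controls. Viable cells counted by Coulter counter; survival ratio = treated/vehicle viable cells (control 100%). IC50 derived from dose–response curves. Cultures at 37 °C, 5% CO2.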

The test system of data set [2] is T47D. As to the kind of experiment: Antiproliferative activity against human tamoxifen-resistant T47D cells over-expressing PKC-alpha after 5 days by coulter counter analysis. As to conditions: 120 h. Format: functional, cell-based. In outline:
as §1

Data set [3] deals with T1, Estrogen receptor (Homo sapiens) (UniProt P03372).
T1 sequence (whole entry): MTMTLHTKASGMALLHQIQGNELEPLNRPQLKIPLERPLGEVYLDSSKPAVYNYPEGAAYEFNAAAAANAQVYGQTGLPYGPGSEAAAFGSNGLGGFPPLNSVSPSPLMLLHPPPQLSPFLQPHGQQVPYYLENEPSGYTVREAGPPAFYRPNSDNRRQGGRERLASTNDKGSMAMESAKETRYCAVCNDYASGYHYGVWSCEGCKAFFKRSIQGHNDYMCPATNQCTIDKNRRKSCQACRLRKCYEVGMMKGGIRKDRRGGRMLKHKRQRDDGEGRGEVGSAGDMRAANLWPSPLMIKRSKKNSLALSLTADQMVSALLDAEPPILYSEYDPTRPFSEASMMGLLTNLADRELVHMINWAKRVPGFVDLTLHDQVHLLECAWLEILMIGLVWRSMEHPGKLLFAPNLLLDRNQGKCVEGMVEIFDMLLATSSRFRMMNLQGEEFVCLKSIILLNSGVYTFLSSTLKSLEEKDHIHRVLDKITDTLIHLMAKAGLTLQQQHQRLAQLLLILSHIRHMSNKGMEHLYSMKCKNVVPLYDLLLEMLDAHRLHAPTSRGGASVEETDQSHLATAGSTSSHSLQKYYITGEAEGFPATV
As to the kind of experiment: Antiestrogenic activity at estrogen receptor in human T47D-KBluc cells assessed as inhibition of estradiol activity by luciferase reporter gene assay relative to estradiol control. Format: cell-based. In outline:
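T47D-kb-Luc cells stably carry an ERE-driven firefly luciferase. Antagonism was read as inhibition of the signal induced by 0.01 nM estradiol, testing 0.1, 1 and 10 nM. Luminescence was normalized to the estradiol control, run in quadruplicate in at least three separate experiments, and given as mean ± SD.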

The subject of data set [4] is MCF7. As to the kind of experiment: Antiproliferative activity against human MCF7 cells after 5 days by coulter counter analysis. Format: functional, cell-based. As to conditions: MCF7, 120 h. In outline: (§2)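 Cells were plated at 50000/well in 5% FBS phenol red-free DMEM. The tamoxifen-resistant line came from prolonged 4-hydroxytamoxifen exposure of MCF-7. Cells were treated 5 days at six concentrations from 10−10 to 10−5 M, with DMSO vehicle. Viable cells were counted by Coulter counter, survival expressed relative to vehicle, and IC50 taken from dose-response curves.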

For data set [5], the system named is MCF7. As to the kind of experiment: Antiproliferative activity against human tamoxifen-resistant MCF7 cells after 5 days by coulter counter analysis. Particulars: MCF7, 120 h. Format: functional, cell-based. The gist of the method: as §2
The target of data set [6] is T1, Estrogen receptor (Homo sapiens). As to the kind of experiment: (§3) Downregulation of ER-alpha expression in human T47D cells measured after 5 days by Western blot analysis. It counts as cell-based.
Data set [7] has the same target. The data set can be described thus: (§4) Downregulation of ER-alpha expression in human tamoxifen-resistant T47D cells over-expressing PKC-alpha measured after 5 days by Western blot analysis. Format: cell-based. (Immunoblotting shows a protein as a band on a membrane.)
Data set [8] can be described thus: Half life in C57BL/6 mouse at 8.3 mg/kg, sc by HPLC-MS/MS analysis. It counts as ADME, organism-based. As to conditions: in vivo.
The nature of data set [9]: Cmax in C57BL/6 mouse at 8.3 mg/kg, sc by HPLC-MS/MS analysis. Format: ADME, organism-based. As to conditions: in vivo. The arrangement: dose 8.3 mg/kg, route subcutaneous.
A short description of data set [10]: AUC in C57BL/6 mouse at 8.3 mg/kg, sc by HPLC-MS/MS analysis. Format: ADME, organism-based. As to conditions: in vivo.
In data set [11] the target is T1, Estrogen receptor (Homo sapiens). The data set can be described thus: Antagonistic activity at estrogen receptor in human MCF7 cells assessed as suppression of PGR expression 10^-8 to 10^-7 M measured after 48 hrs by real-time PCR analysis. It counts as cell-based. In outline: (§5)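 MCF-7 cells were seeded in DMEM with 5% FBS, then switched to phenol red-free DMEM with 5% charcoal-stripped FBS for 48 h. They were treated 48 h with vehicle, E2, or test compound + E2. Expression was measured by real-time PCR, with fold change calculated by 2^−ΔΔCt normalized to five reference genes (18S rRNA, HPRT1, RPL13A, GAPDH, ACTB).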
(In general: Real-time PCR tracks product formation cycle by cycle.)

The target is the same in data set [12]. As to the kind of experiment: Antagonistic activity at estrogen receptor in human MCF7 cells assessed as suppression of EGR3 expression at 10^-8 to 10^-7 M measured after 48 hrs by real-time PCR analysis. It counts as cell-based. In outline: as §5
Data set [13] shares this target. As to the kind of experiment: Antagonistic activity at estrogen receptor in human MCF7 cells assessed as suppression of PDZK1 expression 10^-8 to 10^-7 M measured after 48 hrs by real-time PCR analysis. Format: cell-based. In outline:
as §5

The target is the same in data set [14]. The data set can be described thus: Antagonistic activity at estrogen receptor in human MCF7 cells assessed as suppression of TFF1 expression 10^-8 to 10^-7 M measured after 48 hrs by real-time PCR analysis. It counts as cell-based. In outline: as §5
Data set [15] shares this target. As to the kind of experiment: Antagonistic activity at estrogen receptor in human MCF7 cells assessed as suppression of WISP1 expression 10^-8 to 10^-7 M measured after 48 hrs by real-time PCR analysis. Format: cell-based. In outline:
as §5

Data set [16] has as its target T2, Estrogen receptor (Homo sapiens, UniProt P03372).
T2 sequence (P03372 whole entry): T1 sequence (whole entry)
The data set can be described thus: Displacement of fluoromone ligand from recombinant ER-alpha (unknown origin) by LanthaScreen TR-FRET assay. The gist of the method: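 Competitive TR-FRET binding with recombinant ERα, in which test compound displaces a fluormone tracer. Six to ten concentrations spanning the IC50 were tested in quadruplicate, and IC50 was taken from the competition curves.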

Data set [17] has as its target T2, Estrogen receptor. The data set is described as §3. Format: cell-based.
Data set [18] concerns the target T2, Estrogen receptor. Described as §4. It counts as cell-based.
A short description of data set [19]: Half life in C57BL/6 mouse at 8.3 mg/kg administered through oral gavage by HPLC-MS/MS analysis. Format: ADME, organism-based. Particulars: in vivo. The gist of the method:
(§6)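 Female C57BL/6 mice, n = 5, given a single 8.3 mg/kg oral gavage in PBS/ethanol. Orbital sinus blood was drawn into EDTA at 1, 3, 6, 24 and 48 h, with each group sampled once. Analysis by UPLC-MS/MS on a C18 column with a water/acetonitrile 0.05% formic acid gradient.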

The nature of data set [20]: Cmax in C57BL/6 mouse at 8.3 mg/kg administered through oral gavage by HPLC-MS/MS analysis. Format: ADME, organism-based. Details: dose 8.3 mg/kg, route oral. As to conditions: in vivo. The gist of the method: as §6
Data set [21] is described as follows: AUC in C57BL/6 mouse at 8.3 mg/kg administered through oral gavage by HPLC-MS/MS analysis. Format: ADME, organism-based. Particulars: in vivo. The gist of the method: as §6

Active and inactive are the calls of the source. No cut-off for these calls is given here.

For orientation: IC50 means the concentration at which inhibition is half-maximal. Consider `CC/C(=C(\c1ccc(O)cc1)c1ccc(OCCN(C)C)cc1)c1ccccc1` [AFIMOXIFENE], for which the values for the IC50 in data set [1] and in [2] were 0.024 µM and 0.54 µM, respectively.

In general, half-life refers to the time in which the quantity being followed falls by half. Read a low half-life as rapid decline. Usually Cmax stands for the peak of the concentration-time curve. One may read the AUC as the area under the concentration-time curve, a measure of exposure. High values mean high exposure, low ones low exposure. Take `C[C@]12CC[C@@H]3c4ccc(O)cc4C[C@@H](CCCCCCCCC[S+]([O-])CCCC(F)(F)C(F)(F)F)[C@H]3[C@@H]1CC[C@@H]2O` (stereo not given in full) [FULVESTRANT]: the inhibition entry in [3], in [6] and in data set [7] was “Dose-dependent effect” each time. In addition, the IC50 in data set [4] turned out to be 0.0015 µM; in data set [1], 0.0012 µM; in [5] it was 0.044 µM; in data set [2] it was 0.042 µM. In addition, the half-life in [8] is 14 h. Also, the Cmax in [9] is 0.0152 µg/mL. The AUC in [10] amounted to 0.158 µg·h/mL.

As for `C[C@]12CC[C@@H]3c4ccc(B(O)O)cc4C[C@@H](CCCCCCCCC[S+]([O-])CCCC(F)(F)C(F)(F)F)[C@H]3[C@@H]1CC[C@@H]2O` (stereo not given in full) [ZB-716], the inhibition result in data set [11], in [12], in [13], in [14] and in data set [15] was “Active” throughout. In addition, the inhibition result in [3], in data set [6] and in data set [7] was “Dose-dependent effect” throughout. Besides, the IC50 in [4] is 0.0032 µM; in [1], 0.0061 µM; in [5] it was 0.069 µM; in data set [2], 0.037 µM; in data set [16] it was 0.0041 µM; in [17], 0.0078 µM. The IC50 in data set [18] amounted to 0.0127 µM. Moreover, the t1/2 in [19] amounted to 23.5 h. The Cmax in data set [20] is 0.1698 µg/mL. In data set [21], this compound gave an AUC of 2.5471 µg·h/mL.

Values taken from ChEMBL document CHEMBL4428065, “Fulvestrant-3 Boronic Acid (ZB716): An Orally Bioavailable Selective Estrogen Receptor Downregulator (SERD)” (J Med Chem, 2016).
